Data: ChEMBL document CHEMBL1148778, “Synthesis and characterization of nonsteroidal glucocorticoid receptor modulators for multiple myeloma” (J Med Chem, 2007)

Key:
Glucocorticoid receptor [1] = target: T1, Glucocorticoid receptor (Homo sapiens, UniProt P04150); assay: Agonist activity at human GR expressed in CV1 cells by GRE activation assay; format: functional, cell-based, CV-1
T1 sequence (P04150 whole entry): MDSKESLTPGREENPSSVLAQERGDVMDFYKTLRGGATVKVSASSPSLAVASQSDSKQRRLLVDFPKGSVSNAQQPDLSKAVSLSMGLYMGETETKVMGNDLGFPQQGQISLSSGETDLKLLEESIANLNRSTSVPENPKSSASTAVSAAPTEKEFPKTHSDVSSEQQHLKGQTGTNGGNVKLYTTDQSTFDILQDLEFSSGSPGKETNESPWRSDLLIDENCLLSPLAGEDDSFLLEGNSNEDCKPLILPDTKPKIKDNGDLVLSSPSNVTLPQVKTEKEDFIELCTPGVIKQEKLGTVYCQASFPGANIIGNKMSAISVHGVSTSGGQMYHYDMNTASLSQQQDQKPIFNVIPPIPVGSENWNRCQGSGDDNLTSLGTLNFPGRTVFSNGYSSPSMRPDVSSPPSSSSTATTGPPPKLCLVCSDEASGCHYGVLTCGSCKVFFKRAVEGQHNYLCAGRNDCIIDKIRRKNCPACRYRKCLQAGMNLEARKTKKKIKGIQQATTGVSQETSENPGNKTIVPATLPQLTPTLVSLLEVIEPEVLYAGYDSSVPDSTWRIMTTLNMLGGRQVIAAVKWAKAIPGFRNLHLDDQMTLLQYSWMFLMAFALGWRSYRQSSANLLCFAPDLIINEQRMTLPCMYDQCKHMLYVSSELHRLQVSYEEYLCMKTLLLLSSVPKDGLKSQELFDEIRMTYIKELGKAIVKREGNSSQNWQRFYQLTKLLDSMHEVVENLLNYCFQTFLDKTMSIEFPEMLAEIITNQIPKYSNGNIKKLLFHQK

Glucocorticoid receptor [2] = target: T1, Glucocorticoid receptor; assay: Activity at human GR expressed in NHDFneo cells assessed as inhibition of IL-6 production; format: cell-based
RPMI-8226 [3] = assay: Antiproliferative activity against human RPMI8226 cells after 4 days; format: functional, cell-based; conditions: RPMI-8226, 96 h
RPMI-8226 [4] = assay: Antiproliferative activity against human RPMI8226 cells after 4 days relative to Dexamethasone; format: functional
Glucocorticoid receptor [5] = target: T1, Glucocorticoid receptor; assay: Binding affinity to GR
Progesterone receptor = target: T2, Progesterone receptor (Homo sapiens, UniProt P06401); assay: Binding affinity to PR
T2 sequence (P06401 whole entry): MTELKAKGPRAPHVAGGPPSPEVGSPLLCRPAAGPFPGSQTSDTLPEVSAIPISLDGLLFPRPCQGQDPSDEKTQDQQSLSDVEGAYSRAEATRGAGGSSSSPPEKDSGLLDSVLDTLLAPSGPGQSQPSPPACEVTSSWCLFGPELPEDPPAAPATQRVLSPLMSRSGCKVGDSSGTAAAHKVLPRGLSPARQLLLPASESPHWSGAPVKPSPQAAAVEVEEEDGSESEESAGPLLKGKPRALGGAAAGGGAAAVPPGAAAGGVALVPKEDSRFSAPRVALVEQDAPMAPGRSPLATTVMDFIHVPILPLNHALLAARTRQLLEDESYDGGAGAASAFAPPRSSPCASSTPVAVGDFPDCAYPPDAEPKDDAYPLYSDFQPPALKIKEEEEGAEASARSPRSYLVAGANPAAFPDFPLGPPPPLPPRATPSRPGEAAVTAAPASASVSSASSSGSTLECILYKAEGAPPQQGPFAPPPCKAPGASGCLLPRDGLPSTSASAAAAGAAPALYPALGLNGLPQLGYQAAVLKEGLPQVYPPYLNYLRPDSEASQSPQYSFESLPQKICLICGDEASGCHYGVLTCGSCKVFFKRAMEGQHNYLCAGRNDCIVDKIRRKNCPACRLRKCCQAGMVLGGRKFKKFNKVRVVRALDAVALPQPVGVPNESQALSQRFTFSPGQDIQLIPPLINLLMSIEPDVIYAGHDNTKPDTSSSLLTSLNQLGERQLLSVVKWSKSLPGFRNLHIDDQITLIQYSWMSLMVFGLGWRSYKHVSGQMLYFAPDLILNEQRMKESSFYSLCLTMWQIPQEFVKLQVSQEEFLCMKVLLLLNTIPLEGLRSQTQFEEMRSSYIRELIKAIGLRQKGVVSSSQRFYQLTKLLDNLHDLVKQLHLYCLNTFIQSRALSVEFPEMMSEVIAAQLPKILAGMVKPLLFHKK
Method in brief: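 Competitive binding assays on PR and MR. Values are means of at least three separate experiments, each with triplicate determinations, ± SEM. A value without SEM comes from a single determination.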

Androgen receptor = target: T3, Androgen receptor (Homo sapiens, UniProt P10275); assay: Binding affinity to AR
T3 sequence (P10275 whole entry): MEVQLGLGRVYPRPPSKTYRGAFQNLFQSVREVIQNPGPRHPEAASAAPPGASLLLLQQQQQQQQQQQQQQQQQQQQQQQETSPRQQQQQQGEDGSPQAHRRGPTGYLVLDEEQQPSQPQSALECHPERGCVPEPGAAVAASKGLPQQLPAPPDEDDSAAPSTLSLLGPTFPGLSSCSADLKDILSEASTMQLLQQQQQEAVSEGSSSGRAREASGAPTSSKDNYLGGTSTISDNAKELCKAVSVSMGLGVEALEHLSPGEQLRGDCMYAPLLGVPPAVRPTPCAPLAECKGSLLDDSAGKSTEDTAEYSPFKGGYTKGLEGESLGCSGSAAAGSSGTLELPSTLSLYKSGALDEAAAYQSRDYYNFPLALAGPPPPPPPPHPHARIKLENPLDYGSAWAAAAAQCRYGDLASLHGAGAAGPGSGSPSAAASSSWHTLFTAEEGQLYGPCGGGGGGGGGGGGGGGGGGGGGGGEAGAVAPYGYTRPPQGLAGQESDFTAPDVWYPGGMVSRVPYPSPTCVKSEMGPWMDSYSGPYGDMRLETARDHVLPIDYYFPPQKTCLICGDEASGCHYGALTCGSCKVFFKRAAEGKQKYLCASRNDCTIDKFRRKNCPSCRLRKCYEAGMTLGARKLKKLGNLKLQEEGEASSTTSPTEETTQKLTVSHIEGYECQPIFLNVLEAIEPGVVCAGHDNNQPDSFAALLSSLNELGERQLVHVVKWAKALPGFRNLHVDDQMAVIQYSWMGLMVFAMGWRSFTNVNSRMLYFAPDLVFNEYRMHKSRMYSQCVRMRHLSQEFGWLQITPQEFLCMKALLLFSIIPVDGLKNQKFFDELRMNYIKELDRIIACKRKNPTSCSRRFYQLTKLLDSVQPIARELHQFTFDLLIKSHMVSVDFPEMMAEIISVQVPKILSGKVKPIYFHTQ

Row | SMILES | EC50 (Glucocorticoid receptor [1]) | IC50 (Glucocorticoid receptor [2]) | IC50 (RPMI-8226 [3]) | Efficacy (RPMI-8226 [4]) | Ki (Glucocorticoid receptor [5]) | Ki (Progesterone receptor) | Ki (Androgen receptor)
1 | COc1c(O)ccc2c1-c1ccc3c(c1/C(=C/c1sccc1CO)O2)C(C)=CC(C)(C)N3 | 0.2 nM | 0.2 nM | 4.9 nM | 99% | 0.7 nM | 1400 nM | 290 nM
2 | CO/N=C(\C)c1ccsc1/C=C1\Oc2ccc(O)c(OC)c2-c2ccc3c(c21)C(C)=CC(C)(C)N3 | 0.1 nM | 0.2 nM | 9.5 nM | 101% | 1.1 nM | 38 nM | 110 nM
3 | COCc1ccsc1/C=C1\Oc2ccc(O)c(OC)c2-c2ccc3c(c21)C(C)=CC(C)(C)N3 | 0.2 nM | 0.2 nM | 8.5 nM | 98% | 0.2 nM | 190 nM | 150 nM
